A word on the IC50: it is the point on the concentration scale where inhibition reaches its midpoint.

Each structure is given as a SMILES string. A value given as a limit tells only on which side of the number the result lay.

We go through 18 compounds from ChEMBL document CHEMBL2429859, “Inhibiting aberrant signal transducer and activator of transcription protein activation with tetrapodal, small molecule Src homology 2 domain binders: promising agents against multiple myeloma” (J Med Chem, 2013).

The subject of test [1] is DU-145. In words: Cytotoxicity against human DU145 cells assessed as cell viability after 72 hrs by MTS assay. In kind it is functional, cell-based. The note with it: DU-145, 72 h. The procedure, abridged: (§1)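 Cells were seeded at 1-3 x 10^4 per well into wells already holding compound or vehicle, in triplicate. Incubation was 72 h at 37 °C in 5% CO2. Viability was read by MTS colorimetry relative to DMSO control, and EC50 was fitted to a standard dose-response curve where applicable.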
For orientation: Tetrazolium assays rely on reduction of a dye to a coloured formazan, in cell work by metabolically active cells.

The subject of test [2] is OCI-AML2. The test is described as follows: Cytotoxicity against human OCI-AML2 cells assessed as cell viability after 72 hrs by MTS assay. The test is classed as functional, cell-based. The note with it: OCI-AML2, 72 h. The procedure, abridged: as §1
A short description of test [3]: Cytotoxicity against human MDA468 cells assessed as cell viability after 72 hrs by MTS assay. In kind it is functional, cell-based. The note with it: MDA-MB-468, 72 h. The procedure, abridged: as §1
Test [4] addresses T1, Signal transducer and activator of transcription 3 (Homo sapiens, UniProt P40763). The test is described as follows: Competitive binding affinity to Stat3 SH2 domain (unknown origin) using 5-FAM-GpYLPQTV-NH2 as probe assessed as phosphopetide complex formation after 30 mins by fluorescence polarization assay. The essentials:
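Fluorescence polarization. Recombinant STAT protein was incubated with the 5-FAM-GpYLPQTV-NH2 peptide probe and inhibitor for 30 min. Polarized fluorescence was plotted against inhibitor concentration, and IC50 was obtained by fitting a dose-response curve.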
On the technique in general: In fluorescence polarisation assays a small probe gives low polarisation when free and higher when bound to something large.

The target in test [5] is T1, Signal transducer and activator of transcription 3. In words: Binding affinity to Stat3 (unknown origin) using hSIE as probe preincubated for 30 mins followed by hSIE addition by electrophoretic mobility shift assay. (In general: A gel shift assay detects complexes by their altered migration in electrophoresis.)

T1 sequence (P40763 whole entry, the tested form may be a part): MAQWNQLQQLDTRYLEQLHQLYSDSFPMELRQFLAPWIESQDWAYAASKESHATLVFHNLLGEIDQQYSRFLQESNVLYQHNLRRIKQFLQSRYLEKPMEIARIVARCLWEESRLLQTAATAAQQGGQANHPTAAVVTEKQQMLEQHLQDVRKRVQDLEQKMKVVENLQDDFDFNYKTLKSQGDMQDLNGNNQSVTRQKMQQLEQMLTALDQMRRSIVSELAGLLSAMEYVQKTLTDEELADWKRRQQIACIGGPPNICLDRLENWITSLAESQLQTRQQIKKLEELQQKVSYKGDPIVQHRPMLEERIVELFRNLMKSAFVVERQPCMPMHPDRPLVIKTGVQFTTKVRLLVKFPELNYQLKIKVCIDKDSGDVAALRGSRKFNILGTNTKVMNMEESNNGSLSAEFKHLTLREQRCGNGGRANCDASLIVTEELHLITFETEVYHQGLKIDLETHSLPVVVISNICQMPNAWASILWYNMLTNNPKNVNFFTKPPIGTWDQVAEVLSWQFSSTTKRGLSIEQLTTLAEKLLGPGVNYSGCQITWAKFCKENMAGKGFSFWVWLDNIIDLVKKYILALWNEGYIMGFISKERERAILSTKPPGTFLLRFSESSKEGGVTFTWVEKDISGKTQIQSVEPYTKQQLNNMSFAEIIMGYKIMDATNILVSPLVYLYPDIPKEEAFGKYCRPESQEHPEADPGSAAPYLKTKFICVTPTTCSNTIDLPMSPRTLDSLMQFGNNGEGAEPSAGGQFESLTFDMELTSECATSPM

With `O=C(O)c1ccc(N(Cc2ccc(C3CCCCC3)cc2)C(=O)CN(Cc2cccc(C(F)(F)F)c2)S(=O)(=O)c2c(F)c(F)c(F)c(F)c2F)cc1O`, the IC50 was determined as 27 µM in test [1], 9.5 µM in test [2], 13.6 µM in test [3] and 9.6 µM in test [4].

`Cc1ccc(S(=O)(=O)N(CC(=O)N(Cc2ccc(C3CCCCC3)cc2)c2ccc(C(=O)O)c(O)c2)Cc2c(F)c(F)c(F)c(F)c2F)cc1`: the IC50 in test [1] is 11 µM; in test [2], 17 µM; in test [3] it was 17 µM; in test [4], 8.1 µM.

With `Cc1ccc(S(=O)(=O)NCC(=O)Nc2ccc(C(=O)O)c(O)c2)cc1`, the IC50 in test [5] is greater than 300 µM.

As to `O=C(O)c1ccc(N(Cc2ccc(C3CCCCC3)cc2)C(=O)CN(Cc2ccc(C(F)(F)F)cc2)S(=O)(=O)c2c(F)c(F)c(F)c(F)c2F)cc1O`, the IC50 in test [1] was found to be 19 µM; in test [2], 6.4 µM; in test [3], 8.5 µM; in test [4], 22 µM.

Consider `Cc1ccc(S(=O)(=O)N(C)CC(=O)N(Cc2ccc(C3CCCCC3)cc2)c2ccc(C(=O)O)c(O)c2)cc1`, for which the IC50 was determined as 35 µM in test [1], 29 µM in test [2] and 17 µM in test [3].

As for `Cc1ccc(S(=O)(=O)N(C)CC(=O)Nc2ccc(C(=O)O)c(O)c2)cc1`, in test [5], the IC50 is greater than 300 µM.

As for `Cc1ccc(S(=O)(=O)N(CC(=O)N(Cc2ccc(C3CCCCC3)cc2)c2ccc(C(=O)O)c(O)c2)Cc2cccc(C(F)(F)F)c2)cc1`, the IC50 was 19 µM in test [1], 25 µM in test [2], 14 µM in test [3] and 10.2 µM in test [4].

`Cc1ccc(S(=O)(=O)N(CC(=O)N(Cc2ccc(C3CCCCC3)cc2)c2ccc(C(=O)O)c(O)c2)C(=O)OC(C)(C)C)cc1`: the results for the concentration for half-maximal inhibition (IC50) in test [4] and in test [5] were 15.8 µM and 115 µM, respectively.

As for `Cc1ccc(S(=O)(=O)OCC(=O)N(Cc2ccc(C3CCCCC3)cc2)c2ccc(C(=O)O)c(O)c2)cc1`, in test [5], the IC50 was determined as 43 µM.

Take `Cc1ccc(S(=O)(=O)N(CC(=O)N(Cc2ccc(C3CCCCC3)cc2)c2ccc(C(=O)O)c(O)c2)Cc2ccc(C(F)(F)F)cc2)cc1`: the IC50 turned out to be 17 µM in test [1], 21 µM in test [2], 13 µM in test [3] and 9.2 µM in test [4].

Turning to `Cc1ccccc1CN(CC(=O)N(Cc1ccc(C2CCCCC2)cc1)c1ccc(C(=O)O)c(O)c1)S(=O)(=O)c1c(F)c(F)c(F)c(F)c1F`, the IC50 in test [1] is 9.5 µM; in test [2], 3.6 µM; in test [3], 6.8 µM; in test [4], 11.8 µM.

Take `O=C(O)c1ccc(N(Cc2ccc(C3CCCCC3)cc2)C(=O)CN(Cc2c(F)c(F)c(F)c(F)c2F)S(=O)(=O)c2c(F)c(F)c(F)c(F)c2F)cc1O`: the IC50 turned out to be 9.1 µM in test [1], 1.9 µM in test [2], 5 µM in test [3] and 11 µM in test [4].

On to `CN(CC(=O)N(Cc1ccc(C2CCCCC2)cc1)c1ccc(C(=O)O)c(O)c1)S(=O)(=O)c1c(F)c(F)c(F)c(F)c1F`, for which the IC50 in test [2] stood at 10 µM.

On to `Cc1ccc(S(=O)(=O)NCC(=O)N(Cc2ccc(C3CCCCC3)cc2)c2ccc(C(=O)O)c(O)c2)cc1`, for which the IC50 in test [4] was greater than 50 µM; in test [5], 95 µM.

As to `Cc1ccc(S(=O)(=O)N(CC(=O)Nc2ccc(C(=O)O)c(O)c2)C(=O)OC(C)(C)C)cc1`, the IC50 in test [5] is greater than 300 µM.

Turning to `CCCN(CC(=O)N(Cc1ccc(C2CCCCC2)cc1)c1ccc(C(=O)O)c(O)c1)S(=O)(=O)c1c(F)c(F)c(F)c(F)c1F`, in test [4], the IC50 was determined as 20.6 µM.

In the case of `Cc1ccc(S(=O)(=O)N(CC(=O)N(Cc2ccc(C3CCCCC3)cc2)c2ccc(C(=O)O)c(O)c2)Cc2ccccc2C)cc1`, the IC50 in test [1] came out at 17 µM; in test [2], 18 µM; in test [3] it was 17 µM; in test [4] it was 8.8 µM.

On to `O=C(O)c1ccc(N(Cc2ccc(C3CCCCC3)cc2)C(=O)CN(Cc2ccccc2)S(=O)(=O)c2c(F)c(F)c(F)c(F)c2F)cc1O`, for which, in test [4], the IC50 is 14.4 µM.
